Laboratory results taken from ChEMBL document CHEMBL1833814 (Bioorg Med Chem Lett, 2011).

Target: Fatty acid synthase (Homo sapiens, UniProt P49327)
Assay: Inhibition of human FAS assessed as synthesis of long chain fatty acids from malonyl CoA after 60 mins by fluorescence assay
Method in brief: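 FAS enzyme prepared from HeLa cells, in enzyme buffer (20 mM K phosphate, 1 mM EDTA, 1 mM DTT, 5% glycerol, pH 7.4). It was preincubated 60 min at 37 °C with compound (0.1% DMSO), 326 µM NADPH and 60 µM acetyl CoA in 100 mM K phosphate, 1 mM EDTA, 1 mM DTT, pH 7.0. The reaction was started with 200 µM malonyl CoA. NADPH consumption was read at 340 nm over 10 min, and the slope (Vmax) was taken.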

Sequence of Fatty acid synthase (P49327 whole entry): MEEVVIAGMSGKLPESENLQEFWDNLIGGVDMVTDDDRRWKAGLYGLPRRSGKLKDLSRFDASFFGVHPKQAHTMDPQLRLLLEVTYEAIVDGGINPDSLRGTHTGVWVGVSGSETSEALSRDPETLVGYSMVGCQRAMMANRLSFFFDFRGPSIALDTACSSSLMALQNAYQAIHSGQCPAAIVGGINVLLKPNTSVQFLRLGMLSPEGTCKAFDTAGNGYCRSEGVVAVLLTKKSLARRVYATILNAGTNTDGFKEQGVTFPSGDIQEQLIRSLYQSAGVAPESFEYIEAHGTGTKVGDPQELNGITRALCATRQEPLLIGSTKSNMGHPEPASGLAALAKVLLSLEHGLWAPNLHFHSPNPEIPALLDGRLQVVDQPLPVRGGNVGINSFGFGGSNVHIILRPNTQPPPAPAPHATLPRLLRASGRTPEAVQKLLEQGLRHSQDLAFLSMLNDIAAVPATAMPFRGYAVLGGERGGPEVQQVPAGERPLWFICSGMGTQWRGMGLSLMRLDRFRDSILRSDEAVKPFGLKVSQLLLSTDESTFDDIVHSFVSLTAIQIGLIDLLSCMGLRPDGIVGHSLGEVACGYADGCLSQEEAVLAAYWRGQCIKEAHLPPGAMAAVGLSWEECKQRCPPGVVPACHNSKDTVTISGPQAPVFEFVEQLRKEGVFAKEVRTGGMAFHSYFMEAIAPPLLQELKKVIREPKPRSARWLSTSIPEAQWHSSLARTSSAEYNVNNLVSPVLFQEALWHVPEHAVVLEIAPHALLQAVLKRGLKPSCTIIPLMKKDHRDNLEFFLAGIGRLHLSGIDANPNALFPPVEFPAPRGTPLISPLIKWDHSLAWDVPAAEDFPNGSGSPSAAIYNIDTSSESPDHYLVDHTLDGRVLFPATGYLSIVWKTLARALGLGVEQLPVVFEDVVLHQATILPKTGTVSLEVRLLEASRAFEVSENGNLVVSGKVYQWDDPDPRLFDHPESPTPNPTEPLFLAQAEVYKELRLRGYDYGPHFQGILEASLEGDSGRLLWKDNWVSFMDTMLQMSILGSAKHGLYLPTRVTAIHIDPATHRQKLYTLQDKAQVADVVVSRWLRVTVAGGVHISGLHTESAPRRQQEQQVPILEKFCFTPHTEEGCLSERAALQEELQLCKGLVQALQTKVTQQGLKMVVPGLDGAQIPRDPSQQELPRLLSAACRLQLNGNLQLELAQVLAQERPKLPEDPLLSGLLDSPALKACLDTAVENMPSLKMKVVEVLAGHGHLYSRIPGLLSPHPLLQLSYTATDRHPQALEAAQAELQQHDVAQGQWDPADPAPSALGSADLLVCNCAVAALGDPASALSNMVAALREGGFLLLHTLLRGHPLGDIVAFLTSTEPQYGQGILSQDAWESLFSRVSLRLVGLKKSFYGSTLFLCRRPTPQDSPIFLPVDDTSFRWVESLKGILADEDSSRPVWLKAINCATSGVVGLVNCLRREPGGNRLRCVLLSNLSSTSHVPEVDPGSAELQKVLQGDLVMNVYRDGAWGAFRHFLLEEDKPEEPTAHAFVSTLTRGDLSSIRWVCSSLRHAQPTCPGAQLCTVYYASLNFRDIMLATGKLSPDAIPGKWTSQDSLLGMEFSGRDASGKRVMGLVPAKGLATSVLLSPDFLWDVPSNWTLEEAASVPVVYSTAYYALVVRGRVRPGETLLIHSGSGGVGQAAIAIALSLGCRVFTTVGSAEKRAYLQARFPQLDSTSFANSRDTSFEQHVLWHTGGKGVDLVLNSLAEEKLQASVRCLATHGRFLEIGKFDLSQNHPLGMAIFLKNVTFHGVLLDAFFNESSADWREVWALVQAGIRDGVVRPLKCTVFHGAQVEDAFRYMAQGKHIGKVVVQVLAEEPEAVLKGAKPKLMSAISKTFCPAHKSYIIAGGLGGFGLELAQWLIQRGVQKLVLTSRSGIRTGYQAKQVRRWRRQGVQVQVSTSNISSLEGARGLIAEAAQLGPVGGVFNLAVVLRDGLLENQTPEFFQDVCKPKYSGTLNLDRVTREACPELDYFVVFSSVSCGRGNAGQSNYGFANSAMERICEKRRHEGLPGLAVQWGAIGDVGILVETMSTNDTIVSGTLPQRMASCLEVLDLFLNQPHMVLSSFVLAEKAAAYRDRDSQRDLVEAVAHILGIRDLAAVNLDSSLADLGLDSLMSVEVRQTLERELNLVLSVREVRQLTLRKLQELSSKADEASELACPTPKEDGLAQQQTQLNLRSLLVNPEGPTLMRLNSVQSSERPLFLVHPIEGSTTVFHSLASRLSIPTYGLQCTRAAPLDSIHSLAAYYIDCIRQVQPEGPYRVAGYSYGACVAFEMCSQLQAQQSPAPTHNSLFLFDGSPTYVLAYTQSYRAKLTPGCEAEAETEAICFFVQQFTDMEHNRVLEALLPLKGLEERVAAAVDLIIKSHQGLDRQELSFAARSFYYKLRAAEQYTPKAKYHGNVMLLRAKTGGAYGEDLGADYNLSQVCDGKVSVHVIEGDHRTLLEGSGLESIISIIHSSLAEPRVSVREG

SMILES: CCC(=O)N[C@H]1CC[C@@H](C(=O)N(C)c2ccc(-c3cn4ccccc4n3)cc2)C1
- IC50: 290 nM

SMILES: CCC(=O)N[C@H]1CC[C@@H](C(=O)N(C)c2ccc(-c3nc4ccccc4[nH]3)cc2)C1
- IC50: 190 nM

SMILES: CN(C)CCCCCC(=O)N[C@H]1CC[C@@H](C(=O)N(C)c2ccc(-c3nc4ccccc4n3C)cc2)C1
- IC50: 2400 nM

SMILES: CCNC(=O)N[C@H]1CC[C@@H](C(=O)N(C)c2ccc(-c3nc4ccccc4[nH]3)cc2)C1
- IC50: 400 nM

SMILES: CCNC(=O)N[C@H]1CC[C@@H](C(=O)N(C)c2ccc(-c3ccccc3)cc2)C1
- IC50: 1500 nM

SMILES: CCC(=O)N[C@H]1CC[C@@H](C(=O)N(C)c2ccc(-c3ccccc3)cc2)C1
- IC50: 300 nM

SMILES: CN(C)CCCCCC(=O)N[C@H]1CC[C@@H](C(=O)N(C)c2ccc(-c3ccccc3)cc2)C1
- IC50: 2000 nM

SMILES: CC(=O)N[C@H]1CC[C@@H](C(=O)N(C)c2ccc(-c3ccccc3)cc2)C1
- IC50: 480 nM

SMILES: CC(=O)N[C@H]1CC[C@@H](C(=O)N(C)c2ccc(-c3nc4ccccc4[nH]3)cc2)C1
- IC50: 1300 nM

SMILES: CCC(=O)N[C@H]1CC[C@@H](C(=O)N(C)c2ccc(-c3nc4ccccc4n3C)cc2)C1
- IC50: 310 nM

SMILES: CCNC(=O)N[C@H]1CC[C@@H](C(=O)N(C)c2ccc(-c3nc4ccccc4o3)cc2)C1
- IC50: 530 nM

SMILES: CC(=O)N[C@@H]1CC[C@H](C(=O)N(C)c2ccc(-c3ccccc3)cc2)C1
- IC50: > 10000 nM
